“Also recorded” adds a separate entry of the source.
How the values were obtained:
[1] = system: AML cell lines; test: CellTiter-Glo cell viability across the cell line panel; format: cell-based, human; details: for sensitivity of the Val-boroPro-sensitive AML cell lines to the compound: cell viability relative to DMSO; for sensitivity of the Val-boroPro-sensitive AML cell lines to the compound / reduction in cell viability: 48 h
[2] = system: caspase-1 knockout OCI-AML2, MV4;11 and THP-1 cells; test: Cell viability of caspase-1 knockout cells; format: cell-based, human
[3] = system: AML cell lines; details: cited from earlier work
[4] = system: THP-1 or MV4;11 cells; test: LDH release with Val-boroPro plus bortezomib; format: cell-based, human; details: bortezomib 100 nM with Val-boroPro 2 μM, 6 h
[5] = system: K562 cells; test: CellTiter-Glo cell viability assay; format: cell-based, human
[6] = system: HEK 293T cells; test: CellTiter-Glo cell viability assay; format: cell-based, human; details: HEK293T
[7] = system: non-AML cell lines; test: CellTiter-Glo cell viability across the cell line panel; format: cell-based, human
Procedure, shortened: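 Cells were dispensed at 2000 cells/well in 25 μL of medium, and compound was added by pintool. MV4;11 and RS4;11 were incubated 22 h and all other lines 46 h, at 37 °C. Plates were equilibrated to room temperature, then CellTiter-Glo was added, with 2 min orbital shaking and 10 min at room temperature. Luminescence is expressed relative to DMSO as mean ± SEM of three biological replicates.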

[8] = system: NLRP1−/− THP-1 and MV4;11 cells; test: LDH release / GSDMD cleavage in NLRP1 knockout cells; format: cell-based, human
[9] = system: CARD8−/− THP-1, MV4;11 and OCI-AML2 cells; test: LDH release / GSDMD cleavage in CARD8 knockout cells; format: cell-based, human; details: 2 μM; 24 h OCI-AML2 and MV4;11, 48 h THP-1
[10] = system: HEK 293T cells stably expressing hCASP1 and hGSDMD transfected with CARD8; test: LDH release from transfected HEK 293T cells; format: cell-based, human; details: 2 μM, 24 h; CARD8 but not NLRP1 or S297A CARD8
Procedure, shortened: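 HEK 293T cells stably expressed human caspase-1 (hygromycin-selected) and gasdermin D (puromycin-selected) after lentiviral transduction. They were seeded at 0.5 × 10^6/well in DMEM/10% FBS one day before Fugene HD transfection, with total DNA brought to 2 μg with RFP vector; RFP vector alone served as mock. After 24 h, cells got DMSO or 2 μM for a further 24 h. Supernatant LDH was measured (mean ± SEM, three experiments).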

[11] = system: sensitive AML cell lines; test: Immunoblotting of GSDMD and PARP cleavage; format: cell-based, human; details: 24 h
[12] = system: MV4;11 leukemia cells; test: Disseminated MV4; format: in vivo, mouse; details: 20 μg i.p. once daily, 5 days a week for 4 weeks; log-rank test
Procedure, shortened: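 Luciferase-expressing MV4;11 cells (1 million, neomycin-selected) were injected into the tail vein of 200 cGy-irradiated 7-week female NSG mice. From day 5, randomized mice (n=9/group) got 100 μL i.p. vehicle (1 mM HCl in PBS, pH 7.4) or 20 μg/100 μL once daily, 5 days/week for 4 weeks. BLI tracked burden. Survival ran from inoculation to moribund state (6/group), analysed by log-rank test.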

[13] = system: CASP1−/− MV4;11 leukemia cells; test: Disseminated CASP1−/− MV4; format: in vivo, mouse; details: 20 μg i.p. once daily, 5 days a week, 3 weeks
Procedure, shortened: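 NSG mice (female, 7 weeks, 200 cGy irradiated) received 1 million luciferase-expressing CASP1−/− MV4;11 cells by tail vein. On day 5 they were randomized (n=9/group) and dosed i.p. with 100 μL vehicle (1 mM HCl in PBS, pH 7.4) or 20 μg/100 μL once daily, 5 days/week. Dosing stopped after 3 weeks. Burden was tracked by bioluminescence; survival to moribund state used all 9 animals.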

[14] = Tolerability in MV4; format: in vivo, mouse; details: NSG mice, 20 μg i.p., treatment day 23
Procedure, shortened: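 Disseminated MV4;11-Luc NSG model: mice were dosed i.p. with 100 μL vehicle (1 mM HCl/PBS) or 20 μg/100 μL daily, 5 days/week, and weighed daily. After 23 days of dosing, peripheral blood was taken from 3 mice per group, chosen by high, median and low BLI flux. It was analysed for complete blood counts and blood chemistry. Femur, spleen, lung and liver sections were H&E-stained.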

[15] = Evaluation in wild-type C57BL/6J mice; format: in vivo, mouse; details: 20 μg i.p.
Procedure, shortened: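 Female C57BL/6J mice (7 weeks) received vehicle (1 mM HCl/PBS) or 20 μg either once (n=5/group, harvested at 6 h or 24 h) or once daily, 5 days/week for two weeks (10 doses, n=4, harvested 24 h after the last dose). Blood was analysed for complete blood count and blood chemistry.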

[16] = system: primary human cancer AML-10; test: AML-10 patient-derived xenograft; format: in vivo, mouse; details: 2 mg/kg, PDX model
[17] = system: primary AML cells; test: Primary cancer cell assay; format: cell-based, human; details: 20 µM, 48 h, FACS
[18] = system: primary T-ALL samples; test: Primary cancer cell assay; format: cell-based, human; details: 20 µM, FACS
Procedure, shortened: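 Bone marrow aspirates were strained, Ficoll-separated and ACK-lysed, then frozen; AML samples 1–4 were first passaged in NSG mice. Cells were thawed in IMDM/15% FBS with DNase1 and cultured with 2-mercaptoethanol, G-CSF, SCF, IL-3 and FLT3-ligand. One day later, 100,000 cells/well were treated in triplicate with 20 μM or DMSO for 40 h at 37 °C. Death was scored by flow cytometry (anti-human/anti-mouse CD45, PI or DAPI).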

[19] = system: primary B-ALL; test: Primary cancer cell assay; format: cell-based, human; details: 20 µM, 48 h, FACS
[20] = system: primary human cord blood CD34+ cells; test: CellTiter-Glo cell viability assay; format: cell-based; details: 6 μM, 24 h, Cell Titer Glo
Procedure, shortened: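 Human cord blood cells were thawed in IMDM/15% FBS with DNase1 (1 mg/mL). Culture medium was IMDM/10% FBS with TPO, SCF and G-CSF (each 100 ng/mL). Cells were assayed immediately after thawing at 2000 cells/well with pintool compound addition, incubated 22 h at 37 °C, and read by CellTiter-Glo luminescence after 2 min shaking and 10 min at room temperature.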

[21] = cited from earlier work
[22] = system: G-CSF and Cxcl1; details: mice; cited from earlier work
[23] = system: G-CSF; details: healthy volunteers and cancer patients; cited from earlier work

CC[C@@H](C)[C@H](N)C(=O)N1Cc2ccccc2C1 [L-allo-Ile-isoindoline]
sensitivity of the Val-boroPro-sensitive AML cell lines to the compound [1]: sensitive | sensitivity of caspase-1 knockout cells [2]: resistant

N#C[C@@H]1CCCN1C(=O)CNC12CC3CC(CC(O)(C3)C1)C2 [vildagliptin]
anti-AML cytotoxicity on its own [3]: did not exhibit any anti-AML cytotoxicity

CC(C)C[C@H](NC(=O)[C@H](Cc1ccccc1)NC(=O)c1cnccn1)B(O)O [bortezomib]
effect on activation of CARD8 by Val-boroPro (LDH release) [4]: blocks

CC(C)[C@H](N)C(=O)N1CCC[C@H]1B(O)O [Val-boroPro]
cell death after 5 days of treatment [5]: no cell death | cell death after 5 days of treatment [6]: no cell death | reduction in cell viability ([1]; KG1, THP-1 and NOMO-1): 40–65% | reduction in cell viability ([1]; MV4;11, OCI-AML2, SET-2, RS4;11 and MOLM-13): > 80% | IC50 ([1]; Homo sapiens, read-out: IC50 values in sensitive AML cell lines): 6 to 206 nM | time in which cells died ([1]; MV4;11 and OCI-AML2 cells): 1 to 2 days | compound treatment required to achieve maximal cell killing ([1]; THP-1 and NOMO-1 cells): 5 days | activity against non-AML cell lines tested [7]: no activity | sensitivity of caspase-1 knockout cells [2]: resistant | pyroptosis in NLRP1−/− cells [8]: induced pyroptosis | sensitivity of CARD8−/− cells (GSDMD cleavage, cell death) [9]: completely resistant | cytotoxicity in CARD8-expressing HEK 293T cells [10]: sensitive | cleavage of gasdermin D (GSDMD), not PARP [11]: induced cleavage | median extension in survival [12]: 24.5 days | efficacy against CASP1−/− MV4;11 cells in vivo (bioluminescence, survival) [13]: absolutely no efficacy; also recorded: not statistically different | effects on peripheral blood cell counts, serum chemistry, body weight [14]: no significant effects | effects on peripheral blood counts or body weight [15]: no significant effects | weight loss associated with leukemia progression [16]: slowed weight loss | cell death in primary AML samples [17]: sensitive | cell death in primary T-ALL samples [18]: completely resistant | cell death in primary B-ALL [19]: sensitive | cell death in primary CD34+ human cord blood cells [20]: sensitive | maximum tolerated dose in humans [21]: without reaching a maximum tolerated dose | serum concentrations reached in humans [21]: > 100 nM | serum protein levels of several cytokines, including G-CSF and Cxcl1 [22]: increases | levels of a number of cytokines, including G-CSF [23]: elevated

N[C@@H](CC(=O)N1CCn2c(nnc2C(F)(F)F)C1)Cc1cc(F)c(F)cc1F [sitagliptin]
sensitivity of the Val-boroPro-sensitive AML cell lines to the compound [1]: not sensitive
